For orientation: IC50 means the concentration that inhibits the measured activity by half.

In series [1] the test system is Plasmodium falciparum. Put plainly: Antimalarial activity against asexual erythrocyte stage of chloroquine-resistant Plasmodium falciparum Dd2 by parasite lactate dehydrogenase assay. Type of series: functional, organism-based. The method, boiled down:
(§1)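 Asexual erythrocyte-stage P. falciparum kept in continuous culture (modified Trager–Jensen). Growth was read by parasite lactate dehydrogenase assay. Stocks were 20 mg/ml in 100% DMSO, sonicated, and tested as suspension if not dissolved. Full dose–response started at 100 ng/ml, with 2-fold serial dilution in complete medium to 10 concentrations (lowest 0.2 ng/ml). Each strain was tested in triplicate on one occasion. IC50 is 50% parasite growth inhibition.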

In series [2] the test system is Plasmodium falciparum. Briefly: Resistance index ratio of IC50 for asexual erythrocyte stage of chloroquine-resistant Plasmodium falciparum Dd2 to IC50 for asexual erythrocyte stage of chloroquine-sensitive Plasmodium falciparum D10. In kind it is functional.
For series [3], the system named is Plasmodium falciparum. Briefly: Antimalarial activity against asexual erythrocyte stage of chloroquine-sensitive Plasmodium falciparum D10 by parasite lactate dehydrogenase assay. Type of series: functional, organism-based. An outline of the steps:
as §1

The subject of the next series is CHO. Briefly: Cytotoxicity against CHO cells by MTT assay. In kind it is cell-based, Cricetulus griseus. The settings on record: for Activity: chinese hamster, cho; for IC50: Cricetulus griseus, CHO. (In general: Tetrazolium assays rely on reduction of a dye to a coloured formazan, in cell work by metabolically active cells.)

`C[C@H]1[C@@H](OCCN2CCCCC2)O[C@@H]2O[C@@]3(C)CC[C@H]4[C@H](C)CC[C@@H]1[C@@]24OO3.O=C(O)C(=O)O`: the concentration for half-maximal inhibition (IC50) amounted to 32.1 nM in the series with Plasmodium falciparum [1] and 3.31 nM in the series with Plasmodium falciparum [3]. The “Ratio IC50” value in the series with Plasmodium falciparum [2] turned out to be 9.695. In addition, in the series with CHO, the Activity entry was “Non-toxic”.
For `C[C@H]1[C@@H](OCCNCCNc2ccccc2)O[C@@H]2O[C@@]3(C)CC[C@H]4[C@H](C)CC[C@@H]1[C@@]24OO3.O=C(O)C(=O)O`, the half-maximal inhibitory concentration (IC50) in the series with Plasmodium falciparum [1] came to 55.1 nM; with Plasmodium falciparum [3] it was 2.61 nM; in the series on CHO, 47500 nM. For the same compound, the “Ratio IC50” value with Plasmodium falciparum [2] was 21.086.
Turning to `CC(C)N(CCNCCO[C@H]1O[C@@H]2O[C@@]3(C)CC[C@H]4[C@H](C)CC[C@@H]([C@H]1C)[C@@]24OO3)C(C)C.O=C(O)C(=O)O`, the IC50 with Plasmodium falciparum [1] is 48.1 nM; in the series with Plasmodium falciparum [3], 1.83 nM. In addition, in the series with Plasmodium falciparum [2], the “Ratio IC50” value was determined as 26.24. Moreover, in the series on CHO, the Activity result is given as “Non-toxic”.
For `C[C@H]1[C@@H](OCCNCCN2CCOCC2)O[C@@H]2O[C@@]3(C)CC[C@H]4[C@H](C)CC[C@@H]1[C@@]24OO3.O=C(O)C(=O)O`, in that order: 61.6 nM, 6.88 nM, 8.945 and “Non-toxic”.
`CC(C)CNCCO[C@H]1O[C@@H]2O[C@@]3(C)CC[C@H]4[C@H](C)CC[C@@H]([C@H]1C)[C@@]24OO3.O=C(O)C(=O)O`: the values for the half-maximal inhibitory concentration (IC50) in the series on Plasmodium falciparum [1], in the series with Plasmodium falciparum [3] and in the series on CHO were 54.9 nM, 4.01 nM and 72900 nM, respectively. For the same compound, the “Ratio IC50” value in the series on Plasmodium falciparum [2] was 13.68.
Turning to `CC[C@H]1CN2CCc3cc(OC)c(OC)cc3[C@@H]2C[C@@H]1C[C@H]1NCCc2cc(OC)c(OC)cc21` [EMETINE], the IC50 in the series with CHO came to 19.8 nM.
In the case of `C[C@H]1[C@@H](OCCN(C)Cc2ccccc2)O[C@@H]2O[C@@]3(C)CC[C@H]4[C@H](C)CC[C@@H]1[C@@]24OO3.O=C(O)C(=O)O`, the results for the IC50 in the series on Plasmodium falciparum [1], in the series on Plasmodium falciparum [3] and with CHO were 20.1 nM, 1.44 nM and 141000 nM, respectively. Also, in the series with Plasmodium falciparum [2], the “Ratio IC50” value was 13.888.
Regarding `C[C@H]1[C@@H](O)O[C@@H]2O[C@@]3(C)CC[C@H]4[C@H](C)CC[C@@H]1[C@@]24OO3` [ARTENIMOL], the figures for the IC50 with Plasmodium falciparum [1] and in the series on Plasmodium falciparum [3] were 3.48 nM and 0.785 nM, respectively. The “Ratio IC50” value in the series with Plasmodium falciparum [2] is 4.433.
On to `C[C@H]1[C@@H](OCCNCCCn2ccnc2)O[C@@H]2O[C@@]3(C)CC[C@H]4[C@H](C)CC[C@@H]1[C@@]24OO3.O=C(O)C(=O)O`, for which the IC50 in the series with Plasmodium falciparum [1] was determined as 189 nM; with Plasmodium falciparum [3] it was 6.04 nM. The “Ratio IC50” value in the series on Plasmodium falciparum [2] amounted to 31.343. The Activity entry in the series on CHO is recorded as “Non-toxic”.
With `C[C@H]1[C@@H](OCCN2CCNCC2)O[C@@H]2O[C@@]3(C)CC[C@H]4[C@H](C)CC[C@@H]1[C@@]24OO3.O=C(O)C(=O)O`, the concentration for half-maximal inhibition (IC50) in the series with Plasmodium falciparum [1] turned out to be 50.9 nM; in the series with Plasmodium falciparum [3], 1.8 nM. Also, the “Ratio IC50” value in the series with Plasmodium falciparum [2] amounted to 28.318. For the same compound, the Activity result in the series on CHO is listed as “Non-toxic”.
As for `C[C@H]1[C@@H](OCCNCCN2CCCCC2)O[C@@H]2O[C@@]3(C)CC[C@H]4[C@H](C)CC[C@@H]1[C@@]24OO3.O=C(O)C(=O)O`, the values for the IC50 in the series on Plasmodium falciparum [1] and in the series with Plasmodium falciparum [3] were 66.7 nM and 6.72 nM, respectively. The “Ratio IC50” value with Plasmodium falciparum [2] stood at 9.932. For the same compound, the Activity entry in the series on CHO is on record as “Non-toxic”.
The corresponding values for `C[C@H]1[C@@H](OCCN2CCOCC2)O[C@@H]2O[C@@]3(C)CC[C@H]4[C@H](C)CC[C@@H]1[C@@]24OO3.O=C(O)C(=O)O` are 16.2 nM, 4.64 nM, 3.483 and “Non-toxic”.
On to `C[C@H]1[C@H](OC(=O)CCC(=O)[O-])O[C@@H]2O[C@@]3(C)CC[C@H]4[C@H](C)CC[C@@H]1[C@@]24OO3.[Na+]` [SODIUM ARESUNATE], for which the half-maximal inhibitory concentration (IC50) stood at 25.9 nM in the series with Plasmodium falciparum [1] and 0.933 nM in the series on Plasmodium falciparum [3]. For the same compound, the “Ratio IC50” value with Plasmodium falciparum [2] amounted to 27.719.
Turning to `C[C@H]1[C@@H](OCCNCc2ccco2)O[C@@H]2O[C@@]3(C)CC[C@H]4[C@H](C)CC[C@@H]1[C@@]24OO3.O=C(O)C(=O)O`, the half-maximal inhibitory concentration (IC50) in the series with Plasmodium falciparum [1] is 21.4 nM; with Plasmodium falciparum [3] it was 2.41 nM; in the series with CHO it was 79700 nM. Moreover, in the series with Plasmodium falciparum [2], the “Ratio IC50” value is 8.858.

The record behind these values is ChEMBL document CHEMBL2057139, “Synthesis, antimalarial activity and cytotoxicity of 10-aminoethylether derivatives of artemisinin” (Bioorg Med Chem, 2012).
